pIC50: −log10 of the molar value. Active and inactive are the calls of the source. No cut-off for these calls is given here.
Columns and labels:
Splenocyte [1] = experiment: Antiinflammatory activity in BALB/c mouse splenocytes assessed as inhibition of concanavalin A-induced IL-10 level at 10 uM after 48 hrs by ELISA; type: functional, cell-based
Outline: (§1)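 Splenocytes from BALB/c mice at 5×10^6 cells/well in DMEM, stimulated with Con A 5 µg/mL, with compound at 10, 5 and 2.5 µM. Cell-free supernatants collected at 48 h and stored at -80 °C. IL-2, IL-4, IL-10, IL-17 and IFNγ measured by sandwich ELISA. Dexamethasone control at 10 µM (1.0 µM for IL-2). Mean±S.E.M. from one of two experiments.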

Splenocyte [2] = experiment: Antiinflammatory activity in BALB/c mouse splenocytes assessed as inhibition of concanavalin A-induced IL-4 level at 10 uM after 48 hrs by ELISA; type: functional, cell-based; outline: as §1
Splenocyte [3] = experiment: Antiinflammatory activity in BALB/c mouse splenocytes assessed as inhibition of concanavalin A-induced IL-2 level at 1 uM after 48 hrs by ELISA; type: functional, cell-based; outline: as §1
Splenocyte [4] = experiment: Antiinflammatory activity in BALB/c mouse splenocytes assessed as inhibition of concanavalin A-induced IL-17A level at 10 uM after 48 hrs by ELISA; type: functional, cell-based; outline: as §1
[5] = Cytotoxicity against BALB/c mouse J774 cells assessed as reduction in cell viability after 72 hrs by alamarBlue assay; type: cell-based
Outline: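 J774 murine macrophages, 1×10^4 cells/well in DMEM + 10% FBS, pre-incubated 24 h at 37°C, 5% CO2; compounds 100–0.41 μM in triplicate for 72 h. AlamarBlue added for 4 h, absorbance at 570 and 600 nm; gentian violet positive control. CC50 from three independent experiments.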

Splenocyte [6] = experiment: Antiinflammatory activity in BALB/c mouse splenocytes assessed as inhibition of concanavalin A-induced IFN-gamma level at 10 uM after 48 hrs by ELISA; type: functional, cell-based; outline: as §1
J774 = experiment: Antiinflammatory activity in BALB/c mouse J774 cells assessed as inhibition of LPS/IFNgamma-induced nitric oxide production at 20 uM after 24 hrs by Griess method relative to control; type: functional; conditions: J774, 24 h
Outline: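 J774 macrophages, 2×10^5 cells/well in DMEM + 10% FBS, allowed to settle 2 h at 37°C, 5% CO2; stimulated with LPS (E. coli 0111:B4, 500 ng/mL) plus IFNγ (5 ng/mL) with compound present (primary screen at 20 μM). Nitrite measured by Griess in supernatants at 24 h; % inhibition against stimulated untreated control.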

Splenocyte [7] = experiment: Immunomodulatory activity in BALB/c mouse splenocytes assessed as inhibition of concanavalin A-induced lymphocyte proliferation by measuring [3H]-thymidine uptake after 48 to 72 hrs by scintillation counting analysis; type: functional, cell-based
Outline: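 BALB/c splenocytes at 1×10^6 cells/well, in triplicate, stimulated with Con A (2 μg/mL) or anti-CD3/CD28 beads (1:1 bead:cell) with compound at 12–0.04 μM. After 48 h, 1 μCi 3H-thymidine added for a further 18 h; scintillation counting. Proliferation as % uptake versus untreated; dexamethasone control. IC50 from three independent experiments.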

Mus musculus = experiment: Antiinflammatory activity in carrageenan-induced BALB/c mouse peritonitis model assessed as reduction in number of neutrophils in peritoneal fluid at 80 mg/kg, ip pretreated for 1 hr followed by carrageenan challenge measured after 4 hrs by hematoxylin and eosin staining-based assay relative to control; type: functional
Outline: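 Male BALB/c mice were dosed orally with compound (20 or 80 mg/kg) or vehicle; indomethacin 80 mg/kg was given ip. One hour later, carrageenan (250 µL of 1.0 mg/mL) was injected ip. Peritoneal lavage with 2 mL saline at 4 h. Total leukocytes counted in Neubauer chamber with Trypan blue; neutrophils by blinded 200-cell differential on H&E-stained cytospins.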

SMILES | CC50 at 72 h [5] [µM] | inhibition at 20 µM (J774) [%] | pIC50 (Splenocyte [7]) | also measured
C[C@@H]1C[C@H]2[C@@H]3CCC4=CC(=O)C=C[C@]4(C)[C@@]3(F)[C@@H](O)C[C@]2(C)[C@@]1(O)C(=O)CO [DEXAMETHASONE] | 91.1 | 69.8 | 9.00 | inhibition (Splenocyte [1]): Active; inhibition (Splenocyte [2]): Active; inhibition (Splenocyte [3]): Active; inhibition (Splenocyte [4]): Active; inhibition (Splenocyte [6]): Active
COc1cc(C(=O)N/N=C(C)/C=N/Nc2ccc([N+](=O)[O-])cc2)ccc1O | > 100 | 6.6 | 5.29 | 
CC(/C=N/Nc1ccc([N+](=O)[O-])cc1)=N\NC(=O)c1ccccc1C | > 100 | 21.9 | 5.22 | 
CC(/C=N/N(C)c1ccc([N+](=O)[O-])cc1)=N\NC(=O)c1ccc(N)cc1 | 51.7 | 3.6 | < 4.92 | 
CC(/C=N/Nc1ccc([N+](=O)[O-])cc1)=N\NC(=O)c1ccccc1F | > 100 | 5.3 | < 4.92 | 
CC(/C=N/N(C)c1ccc([N+](=O)[O-])cc1)=N\NC(=O)c1ccccc1O | 31.5 | 41 | 5.51 | 
CC(/C=N/Nc1ccc([N+](=O)[O-])cc1)=N\NC(=O)c1ccc(N(C)C)cc1 | > 100 | 25.6 | < 4.92 | 
COc1ccc(C(=O)N/N=C(C)/C=N/Nc2ccc([N+](=O)[O-])cc2)cc1 | > 100 | 7.5 | < 4.92 | 
CC(/C=N/N(C)c1ccc([N+](=O)[O-])cc1)=N\NC(=O)c1cc([N+](=O)[O-])cc([N+](=O)[O-])c1 | 39 | 51 | 5.95 | 
CC(/C=N/Nc1ccc([N+](=O)[O-])cc1)=N\NC(=O)c1ccc(O)cc1 | 51 | 43.8 | 5.82 | 
CC(/C=N/Nc1ccc([N+](=O)[O-])cc1)=N\NC(=O)c1ccccc1Oc1ccccc1 | > 100 | 5.5 | < 4.92 | 
CC(/C=N/Nc1ccc([N+](=O)[O-])cc1)=N\NC(=O)c1ccc(C(F)(F)F)cc1 | 78.7 | 18.7 | < 4.92 | 
CC(/C=N/Nc1ccc([N+](=O)[O-])cc1)=N\NC(=O)c1ccccc1N | 29.8 | 39.3 | 5.31 | 
CC(/C=N/Nc1ccc([N+](=O)[O-])cc1)=N\NC(=O)c1ccc(Cl)cc1 | 63.9 | 23 | 5.38 | 
CC(/C=N/Nc1ccc([N+](=O)[O-])cc1)=N\NC(=O)c1ccccc1O | 29.5 | 59.7 | 5.79 | 
CC(/C=N/Nc1ccc([N+](=O)[O-])cc1)=N\NC(=O)c1ccccc1 | > 100 | 31.4 | < 4.92 | 
CC(/C=N/Nc1ccc([N+](=O)[O-])cc1)=N\NC(=O)c1ccccc1Nc1ccccc1 | > 100 | 14.1 |  | 
CC(/C=N/Nc1ccc([N+](=O)[O-])cc1)=N\NC(=O)c1ccc([N+](=O)[O-])cc1 | > 100 | 39.1 | 6.01 | 
CC(/C=N/Nc1ccc([N+](=O)[O-])cc1)=N\NC(=O)c1ccc(C(C)(C)C)cc1 | > 100 | 4.8 | < 4.92 | 
CC(/C=N/Nc1ccc([N+](=O)[O-])cc1)=N\NC(=O)c1ccccc1I | 40 | 56.8 | 5.53 | 
CC(/C=N/Nc1ccc([N+](=O)[O-])cc1)=N\NC(=O)c1ccc2c(c1)OCO2 | > 100 | 23.2 | < 4.92 | 
CC(/C=N/Nc1ccc([N+](=O)[O-])cc1)=N\NC(=O)c1ccccc1Cl | > 100 | 39.4 | < 4.92 | 
CC(/C=N/Nc1ccc([N+](=O)[O-])cc1)=N\NC(=O)c1ccc(N)cc1 | 75 | 12.8 | < 4.92 | 
COc1ccc2c(c1)c(CC(=O)O)c(C)n2C(=O)c1ccc(Cl)cc1 [INDOMETHACIN] |  |  |  | inhibition in vivo at 80 mg/kg (Mus musculus): 35.9%
CN(C)c1ccc(C(=C2C=CC(=[N+](C)C)C=C2)c2ccc(N(C)C)cc2)cc1 [GENTIAN VIOLET] | 4.1 |  |  | 
CC(/C=N/Nc1ccc([N+](=O)[O-])cc1)=N\NC(=O)c1cccc(C)c1 | > 100 | 9.3 | < 4.92 | 
